# Assay: Toxicity liver stage against HepG2, at 10uM
# Type: cell-based
# Design: test concentration 10 uM, cell line HepG2-A16-CD81EGFP
# Conditions: human, HepG2-A16-CD81EGFP cells; read-out: INHIBITION
# Method in brief: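 Uninfected HepG2-A16-CD81EGFP cells, 3 × 10^3 per well, 1536-well, plated on prespotted compound at 10 μM final, parasite-free screening media added to match infected plates; puromycin 10 μM positive, DMSO 0.5% negative; run in parallel with 48 h PbLuc assay at 37 °C, 5% CO2; viability by CellTiter-Glo luminescence, normalized to controls.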
row,SMILES,cytotoxicity at 10 µM
1,COCc1cccc(NC(=O)N(C)Cc2ncc(C)c(OC)c2C)c1,-1.01%
2,CCN(CCO)Cc1cn(-c2cccc(F)c2)nc1-c1ccc(C)o1,8.32%
3,N#Cc1ccc(OC[C@]23COC[C@H]2CN(Cc2ccccn2)C3)nc1,-0.182%
4,O=C(Nc1cc(C(F)(F)F)c[nH]c1=O)C1CCCN1 (stereo not given),-7.33%
5,CC[C@@H](Cn1ncc2ccccc2c1=O)NC(=O)c1cnc(C)cn1,7.92%
6,COc1ccc(Cc2nnc(SC)o2)cc1OC,-13.8%
7,N#Cc1ccc(CN2C(=O)c3ccccc3CS2(=O)=O)c(F)c1,-0.639%
8,NC(=O)[C@@H]1Cc2ccccc2N1C(=O)C1CC(c2ccccc2)=NO1 (stereo not given in full),5.79%
9,COc1ccc(CS(=O)(=O)CC(=O)NCc2ccccc2F)cc1F,3.33%
10,Cc1nc(NC2CCCC2)cc(C2CCN2C(=O)c2ccccc2)n1 (stereo not given),-6.31%
11,O=C([C@H]1CN(Cc2ccccc2F)C[C@H]2OCC[C@@H]12)N1CCCO1,13%
12,Cn1cnnc1CN1CCC2(CCCN(C3CCCC3)C2=O)C1 (stereo not given),-133%
13,Cn1cc(N2C(=O)CC[C@@H]3[C@H]2CCN3Cc2nccs2)cn1,8.62%
14,C[C@@H]1CN(C(=O)c2c[nH]c(=O)c(Cl)c2)CC[C@@]1(O)C1CCOCC1,1.09%
15,O=C(c1cccc(Cl)c1)N1CC[C@@H](N2CCC(O)CC2)[C@H](O)C1,-1.61%
16,NC(=O)c1nc(-c2cccc(Cl)c2)oc1N,2.69%
17,Cn1cc(CN2CCC3(CCCN(Cc4ccccn4)C3)CC2)cn1,-6.54%
18,Cn1cnc2cc(C(=O)NS(=O)(=O)c3ccc(F)cc3)ccc21,-8.95%
19,O=C(NCc1cccnc1)C1CC(=O)N(CC2CC2)C1 (stereo not given),-3.46%
20,CCCc1nc(CNc2ccc(F)c(F)c2)no1,8.93%
21,c1ccc(CCN2CC(n3cccn3)C2)nc1,-0.2%
22,CNc1nccc(-c2cnc3sc(C)c(C)n3c2=O)n1,-2.78%

row,SMILES,cytotoxicity at 10 µM
1,CC(C)(O)CSCCNC(=O)c1ccc(F)cc1Cl,-10.9%
2,Cn1cnc(S(=O)(=O)Nc2cc(C(N)=O)ccc2Cl)c1,3.86%
3,CC(C)NC(=O)N1CCN(S(C)(=O)=O)CC2(CNC(=O)C2)C1 (stereo not given),8.71%
4,O=c1nc(SCc2ccncc2)c2c(n1CCO)CCCC2,-23.8%
5,CCN1CC(C(=O)N2CCC(Oc3ccccc3C)CC2)CC1=O (stereo not given),-12.1%
6,CC(C)c1noc(C(C)N2CCN(CCO)CC2)n1 (stereo not given),-2.26%
7,COCc1ccccc1C(=O)NCCCN1CCCC1C(=O)N(C)C (stereo not given),-14.5%
8,O=C(NCc1ccco1)N1CCCCC1c1nc(-c2ccncc2)no1 (stereo not given),-7.92%
9,CS(=O)(=O)c1ccc(CNC(=O)NCC2CCOC2)cc1 (stereo not given),-9.22%
10,CC1COCCN1C(=O)Cc1cc(Cl)c2c(c1)OCCO2 (stereo not given),-4.29%
11,Cc1cccc(N2CC[C@@H]3[C@@H](CO[C@H]3CNS(C)(=O)=O)C2)n1,3.62%
12,CN(CC(=O)NCC(CCO)c1ccccc1)C(=O)OC(C)(C)C (stereo not given),-6.58%
13,CCN(CC)S(=O)(=O)c1cc2c3c(c1)c(C)cc(=O)n3CCC2,2.85%
14,O=C(CCO)N1CC2(CCN(c3ccccc3)C2)C1,8.76%
15,CCc1cc(CN2CCC(CCC(=O)Nc3ccccc3Cl)CC2)on1,5.27%
16,Cc1ccnc(OC[C@]23COC[C@H]2CN(C(=O)c2ncccn2)C3)n1,-3.18%
17,O=C(c1cnccn1)N(CCO)Cc1cc(Br)ccc1F,5.64%
18,CCn1c(C)cc(C(=O)NCc2cccc(S(=O)(=O)NC)c2)c1C,-6.43%
19,CN(CCCOc1ccccc1Cl)C(=O)CN1CCCCCC1=O,-9.63%
20,COc1cc(C(=O)N2CCCC2c2noc(C(C)C)n2)on1 (stereo not given),-12.4%
21,CCc1ncc(CN2CCCC3(CCC(=O)N(CCC(C)C)C3)C2)cn1 (stereo not given),-7.66%
22,CCCN1CC2(CCN(c3cc(C4CC4)ncn3)CC2)CC1C(=O)O (stereo not given),-9.88%

row,SMILES,cytotoxicity at 10 µM
1,CC(C)c1cnc(CN(C)C2CCN(CCS(C)(=O)=O)C2)o1 (stereo not given),0.528%
2,COc1ccc(CN2CCN(c3nccnc3OC)CC2=O)cc1,2.82%
3,CNS(=O)(=O)c1cccc(C(C)NCc2ccccc2OC)c1 (stereo not given),-2.59%
4,CC(C)(C)C(CCO)NC(=O)Nc1ccccc1 (stereo not given),-3.3%
5,COCCCN1CC2(CCCN(c3ncnc4[nH]ccc34)C2)CCC1=O (stereo not given),-4.67%
6,CC(=O)N[C@@H]1CN(c2nc(CO)cs2)C[C@H]1c1ccc(C)o1,-47%
7,Cc1cc(C)c(CNC(=O)NCc2ccc3c(c2)CCC3)c(=O)[nH]1,10.4%
8,CCC(Nc1ncccn1)c1ccc(OC)cc1 (stereo not given),-12.6%
9,CC(C)(C)n1ncc2c1NC(=O)CC2c1ccc(C(=O)O)cc1 (stereo not given),2.08%
10,NC(=O)CN1CCCN(C(=O)Cc2ccc(F)cc2)CC1,-9.17%
11,Fc1ccc(OCCNCCn2cccn2)cc1,-4.17%
12,Cn1nccc1C(=O)N1CC[C@]2(C[C@H](OCc3ccccn3)CO2)C1,-80.6%
13,c1coc(-c2nc(CN3CCOC(Cn4cccn4)C3)cs2)c1 (stereo not given),-6.45%
14,COCC1CN(S(=O)(=O)c2cccs2)Cc2ncnn2C1 (stereo not given),-120%
15,O=C(c1ccccc1)N1CCCN(C(=O)c2ncncc2Cl)CC1,4.26%
16,CCOCC(O)CN1CCN(C(=O)c2cc(C)ccc2OC)CC1 (stereo not given),5.35%
17,C=C(Cl)CN1CCC(C(=O)c2cc(F)ccc2F)CC1,-7.26%
18,CC[C@H](C)[C@H](N)C(=O)Nc1nc(-c2cnc(N3CCOCC3)nc2)cs1,-8.72%
19,CCOCc1nc2c(c(NC(CC)c3ccnn3C)n1)CCNCC2 (stereo not given),-5.53%
20,CS(=O)(=O)c1ccc(O[C@H]2COCCN(C(=O)c3ccno3)C2)cc1,0.0962%
21,CCN1N=C(C(=O)N2CCCC(c3nc(C)cs3)C2)CCC1=O (stereo not given),-3.12%
22,Cc1ccc2c(c1)C(=O)NCC1(CCN(C(=O)c3csc(C)c3)CC1)O2,-27.7%

row,SMILES,cytotoxicity at 10 µM
1,COc1c(C2CCCN2C(=O)c2ccoc2)c(C)nn1C (stereo not given),4%
2,CN(Cc1ccccc1)c1ncccc1CNC1CN2CCC1CC2 (stereo not given),1.63%
3,Cc1cccc(CN2CC3(CCNCC3)OCC2=O)n1,-21.7%
4,CS(=O)(=O)CCC(=O)N(Cc1c(F)cccc1F)C1CCCC1,-12.9%
5,CC(=O)N1C[C@H]2CC[C@@H](C1)N(S(=O)(=O)c1ccc(C#N)cc1Cl)C2,1.33%
6,CCCn1cnc2c(cnn2-c2cccc(C)c2C)c1=O,-8.17%
7,CCn1cc(CN2CCC(c3nnc(CN(C)C)n3CC)CC2)cn1,-22.3%
8,CC1CCCN(S(=O)(=O)NCCCn2ccc3ccccc32)C1 (stereo not given),13.6%
9,O=C1CN(Cc2cnc3c(-c4ccccc4)cnn3c2)CCCN1,3.32%
10,CN1CCN(CC2CC2)C(=O)C12CCN(C(=O)CC(F)(F)F)CC2,8.75%
11,NC(=O)C1CCN(C(=O)c2ccn(-c3cccc(F)c3)n2)C1 (stereo not given),-3.05%
12,CCN1CCc2cc(-c3cncn3CC(=O)NC(C)(C)C)ccc21,-18.9%
13,CCc1nc(CC(=O)NCC(Cc2ccc(F)cc2)C(N)=O)cs1 (stereo not given),-0.86%
14,COc1ccc(S(=O)(=O)N2Cc3c(CN(C)C)nn(C)c3C2)cc1,3.94%
15,CC(C)(C)NC(=O)C1CCCCN1Cc1nccn1CC(F)(F)F (stereo not given),6.21%
16,O=C(c1ccccc1F)N1CC(c2nc(-c3ccc[nH]c3=O)no2)C1,2.21%
17,c1ccc(-c2cc(CN3C[C@H]4CC[C@H]3C4)on2)cc1,-5.33%
18,CCc1nc(N2CCCC(CCCOC)(C(=O)O)C2)ncc1C (stereo not given),3.43%
19,O=C(CN1CCc2sccc2C1)Nc1ccnc2ccnn12,46.8%
20,CCN1CCC(CC(=O)NCc2nc(C)cc(C)n2)CC1,-8.75%
21,O=C(c1ccncc1)N1CCCn2c(CN3CCCC3)nnc2C1,-76.9%
22,O=C(NC1CCCc2nc(N3CCOCC3)ncc21)C1CCCC1 (stereo not given),-2.3%

row,SMILES,cytotoxicity at 10 µM
1,CO[C@H]1CCN(Cc2ccccn2)[C@@H]2CN(Cc3ccco3)C[C@H]12,-7.76%
2,Cc1ccc(NC2CCN(C(=O)COC3CCCCC3)CC2)nn1,5.94%
3,COc1c(CNCc2ccccc2Cn2cccn2)c(C)nn1C,9.79%
4,Cc1ccc2c(c1)C1(CCN(C(=O)C3CC3)CC1)CC2N1CCOCC1 (stereo not given),-128%
5,Cc1cc(C(=O)NCC2CCC3(CC2)OCCO3)[nH]n1,-10.7%
6,COCCn1cnc2c(F)cc(Br)cc2c1=O,-0.62%
7,Cc1noc(C(C)C)c1C(=O)NCc1cccc(N(C)C)c1,-1.91%
8,Cc1cccc2nc(C(=O)N3CCCC[C@]4(C)NC(=O)CC[C@H]34)cn12,-13.7%
9,COc1cccc(-c2noc(-c3ccc(NCCCO)nc3)n2)c1OC,-1.5%
10,COc1ccc2[nH]c(C(=O)NCC3(N)CCCC3)cc2c1,4.3%
11,CNC(=O)c1cc(-c2ccccc2)nc2ncnn12,-4.66%
12,Cc1ccc(CNCC2CCN(CCO)CC2)cc1,-6.14%
13,CC(C)c1ncc2c(n1)CN(Cc1nc(-c3ccco3)no1)CC2,-11.4%
14,Cc1nc(CC(=O)N2CCC(c3ccn4nccc4n3)CC2)cs1,-0.956%
15,CC(C)c1nccn1C1CCCN(C(=O)c2cc(C3CC3)on2)C1 (stereo not given),-7.37%
16,CSCCC(O)C(=O)N1CCCN(Cc2ccc(F)cc2)CC1 (stereo not given),5.14%
17,NC(=O)C1CCN(CCCc2ccc(C(F)(F)F)cc2)CC1,-0.85%
18,CN(Cc1ccncc1)CC1CCCN(CCc2ccc(Cl)cc2)C1 (stereo not given),1.06%
19,CCc1nc(CN2CCCN(C(=O)c3ccco3)CC2)cs1,5.03%
20,CC(Cc1cccc(F)c1)C(=O)NS(=O)(=O)c1ccc2c(c1)OCCO2 (stereo not given),9.83%
21,CN(Cc1ccco1)C[C@@H]1OC[C@H]2CN(Cc3nccs3)CC[C@H]21,-5.46%
22,Cc1ccnc(NC(=O)c2ccc(F)c(S(=O)(=O)NC3CC3)c2)c1,10.4%
